# Reference: ChEMBL document CHEMBL1765010, “Reversible competitive α-ketoheterocycle inhibitors of fatty acid amide hydrolase containing additional conformational constraints in the acyl side chain: orally active, long-acting analgesics” (J Med Chem, 2011)
# Active and inactive are the calls of the source.
# Tested on: Mus musculus
# Experiment: Inhibition of FAAH in C57Bl/6J mouse brain assessed as increase of anandamide level at 30 mg/kg, ip after 1 hr relative to control
# Assay type: functional
# Details: route intraperitoneal
# How it was run: (§1)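 Male C57Bl/6J mice (<6 months, 20–28 g) dosed i.p. at 30 mg/kg in 18:1:1 saline:ethanol:emulphor emulsion; brains taken 1 h later. One mouse in the initial screen, 3 per group in the follow-up. Brain homogenized in CHCl3:MeOH:Tris pH 8.0 with deuterated lipid standards; organic extract quantified by reverse-phase C18 LC-ESI-MS/MS against vehicle controls.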
row,SMILES,fold change (FC)
1,O=C(O)c1cccc(-c2cnc(C(=O)C3Cc4ccc(Oc5ccccc5)cc4C3)o2)n1 (stereo not given),1
2,O=C(c1ncc(-c2ccccn2)o1)C1Cc2ccc(Oc3ccccc3)cc2C1 (stereo not given),3

# Molecular target: not listed separately
# Experiment: Inhibition of full-length human FAAH expressed in COS-7 cells assessed as [14C]-labeled oleamide to oleic acid conversion
# Assay type: cell-based
# Details: not given
# How it was run: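 Substrate 20 μM 14C-oleamide; three inhibitor concentrations. Reaction stopped in 0.1 N HCl at three time points, extracted with EtOAc and read by TLC.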
row,SMILES,Ki [nM]
1,O=C(c1ncco1)C1CCc2cc(OCc3ccccc3)ccc2C1 (racemic),> 10000
2,COC(=O)c1cccc(-c2cnc(C(=O)C3CCc4cc(OCc5ccccc5)ccc4C3)o2)n1 (racemic),> 10000
3,O=C(c1ncco1)C1Cc2ccc(OCc3ccccc3)cc2C1 (racemic),> 24
4,COC(=O)c1cccc(-c2cnc(C(=O)C3Cc4ccc(OCc5ccccc5)cc4C3)o2)n1 (racemic),> 10000

# Tested on: Mus musculus
# Experiment: Inhibition of FAAH in C57Bl/6J mouse brain assessed as increase of N-palmitoyl ethanolamine level at 30 mg/kg, ip after 1 hr relative to control
# Assay type: functional
# Details: route intraperitoneal
# How it was run: as §1
row,SMILES,fold change (FC)
1,O=C(O)c1cccc(-c2cnc(C(=O)C3Cc4ccc(Oc5ccccc5)cc4C3)o2)n1 (stereo not given),1.2
2,O=C(c1ncc(-c2ccccn2)o1)C1Cc2ccc(Oc3ccccc3)cc2C1 (stereo not given),7.4

# Tested on: Mus musculus
# Experiment: Inhibition of FAAH in C57Bl/6J mouse brain assessed as increase of 2-arachidonoylglycerol level at 30 mg/kg, ip after 1 hr relative to control
# Assay type: functional
# Details: route intraperitoneal
# How it was run: as §1
row,SMILES,fold change (FC)
1,O=C(O)c1cccc(-c2cnc(C(=O)C3Cc4ccc(Oc5ccccc5)cc4C3)o2)n1 (stereo not given),0.9
2,O=C(c1ncc(-c2ccccn2)o1)C1Cc2ccc(Oc3ccccc3)cc2C1 (stereo not given),0.8

# Tested on: Mus musculus
# Experiment: Antinociceptive activity in CD1 mouse assessed as thermal-stimulus induced tail flick latency at 1 to 3.2 mg/kg, iv after 150 mins
# Assay type: functional, organism-based
# Details: not given
# How it was run: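 Mice given compound i.v.; tail-flick latency to 52 °C water measured at several times after dosing. Animals not responding within 5 s at baseline were excluded, and a 10 s cut-off was scored as 100%. % antinociception = 100 × (test − control latency)/(10 − control latency).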
row,SMILES,Activity
1,CN1CC[C@]23c4c5ccc(O)c4O[C@H]2[C@@H](O)C=C[C@H]3[C@H]1C5,Active

# Molecular target: T1, Fatty-acid amide hydrolase 1 (Rattus norvegicus, UniProt P97612)
# T1 sequence (P97612 whole entry): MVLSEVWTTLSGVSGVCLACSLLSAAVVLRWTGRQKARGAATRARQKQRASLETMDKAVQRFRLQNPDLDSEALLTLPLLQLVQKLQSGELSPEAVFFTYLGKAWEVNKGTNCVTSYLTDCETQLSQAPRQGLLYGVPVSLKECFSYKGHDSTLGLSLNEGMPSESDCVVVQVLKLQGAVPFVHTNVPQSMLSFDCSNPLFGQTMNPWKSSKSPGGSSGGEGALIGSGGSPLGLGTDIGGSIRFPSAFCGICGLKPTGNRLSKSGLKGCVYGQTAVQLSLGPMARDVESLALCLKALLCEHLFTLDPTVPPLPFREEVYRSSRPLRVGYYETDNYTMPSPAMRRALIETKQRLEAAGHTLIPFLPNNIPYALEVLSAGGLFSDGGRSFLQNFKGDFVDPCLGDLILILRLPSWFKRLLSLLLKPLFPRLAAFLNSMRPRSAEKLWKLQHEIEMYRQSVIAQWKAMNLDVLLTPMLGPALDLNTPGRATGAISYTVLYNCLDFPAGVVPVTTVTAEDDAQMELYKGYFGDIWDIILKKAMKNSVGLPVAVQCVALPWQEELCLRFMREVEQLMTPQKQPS
# Experiment: Inhibition of rat FAAH expressed in E. coli assessed as [14C]-labeled oleamide to oleic acid conversion
# Details: not given
row,SMILES,Ki [nM]
1,COC(=O)c1cnc(C(=O)[C@@H]2CCc3cc(-c4ccccc4)ccc3C2)o1,1400
2,O=C(c1ncco1)[C@H]1CCc2ccccc2C1,5100
3,O=C(c1ncc(-c2ccccn2)o1)[C@@H]1CCc2ccccc2C1,3200
4,COC(=O)c1cnc(C(=O)[C@H]2CCc3cc(-c4ccccc4)ccc3C2)o1,55
5,COC(=O)c1cnc(C(=O)[C@@H]2CCc3cc(OCc4ccccc4)ccc3C2)o1,53
6,COC(=O)c1nnc(C(=O)[C@@H]2CCc3cc(Oc4ccccc4)ccc3C2)o1,1.6
7,O=C(c1ncc(-c2ccccn2)o1)[C@H]1CCc2cc(-c3ccccc3)ccc2C1,7.2
8,O=C(c1ncc(I)o1)C1CCc2cc(OCc3ccccc3)ccc2C1 (racemic),8
9,O=C(c1ncco1)[C@@H]1CCc2cc(-c3ccccc3)ccc2C1,460
10,O=C(O)c1cccc(-c2cnc(C(=O)[C@@H]3CCc4cc(Oc5ccccc5)ccc4C3)o2)n1,220
11,O=C(c1ncc(-c2ccccn2)o1)[C@H]1CCc2cc(OCc3ccccc3)ccc2C1,3.2
12,O=C(c1nnco1)[C@@H]1CCc2cc(Oc3ccccc3)ccc2C1,1.4
13,O=C(c1ncc(-c2ccccn2)o1)[C@@H]1CCc2cc(OCc3ccccc3)ccc2C1,300
14,COC(=O)c1nnc(C(=O)[C@H]2CCc3cc(Oc4ccccc4)ccc3C2)o1,1.5
15,O=C(c1ncco1)[C@H]1Cc2ccc(-c3ccccc3)cc2C1,27
16,COC(=O)c1cccc(-c2cnc(C(=O)[C@@H]3CCc4cc(-c5ccccc5)ccc4C3)o2)n1,700
17,N#Cc1cnc(C(=O)[C@H]2CCc3cc(Oc4ccccc4)ccc3C2)o1,1.3
18,O=C(O)c1cccc(-c2cnc(C(=O)[C@H]3Cc4ccc(Oc5ccccc5)cc4C3)o2)n1,71
19,COC(=O)c1cccc(-c2cnc(C(=O)[C@H]3Cc4ccc(OCc5ccccc5)cc4C3)o2)n1,5.8
20,N#Cc1cnc(C(=O)[C@H]2CCc3cc(-c4ccccc4)ccc3C2)o1,3.4
21,COC(=O)c1cccc(-c2cnc(C(=O)[C@H]3Cc4ccc(Oc5ccccc5)cc4C3)o2)n1,98
22,O=C(c1nnc(-c2ccccn2)o1)[C@H]1CCc2cc(Oc3ccccc3)ccc2C1,1
23,COC(=O)c1cccc(-c2cnc(C(=O)[C@H]3CCc4cc(OCc5ccccc5)ccc4C3)o2)n1,18

row,SMILES,Ki [nM]
1,COC(=O)c1cnc(C(=O)[C@H]2CCc3cc(OCc4ccccc4)ccc3C2)o1,2.9
2,COC(=O)c1cccc(-c2cnc(C(=O)[C@@H]3Cc4ccc(Oc5ccccc5)cc4C3)o2)n1,790
3,O=C(c1ncc(-c2ccccn2)o1)[C@@H]1Cc2ccc(-c3ccccc3)cc2C1,600
4,N#Cc1cnc(C(=O)[C@@H]2CCc3cc(OCc4ccccc4)ccc3C2)o1,120
5,COC(=O)c1cnc(C(=O)[C@@H]2CCc3cc(Oc4ccccc4)ccc3C2)o1,59
6,COC(=O)c1cccc(-c2cnc(C(=O)[C@@H]3Cc4ccc(OCc5ccccc5)cc4C3)o2)n1,130
7,O=C(O)c1cccc(-c2cnc(C(=O)[C@H]3Cc4ccc(OCc5ccccc5)cc4C3)o2)n1,51
8,O=C(O)c1cccc(-c2cnc(C(=O)[C@@H]3Cc4ccc(OCc5ccccc5)cc4C3)o2)n1,660
9,O=C(c1ncc(-c2ccccn2)o1)[C@@H]1CCc2cc(Oc3ccccc3)ccc2C1,290
10,O=C(c1ncco1)[C@@H]1CCc2cc(OCc3ccccc3)ccc2C1,87
11,O=C(O)c1cccc(-c2cnc(C(=O)[C@H]3CCc4cc(-c5ccccc5)ccc4C3)o2)n1,39
12,N#Cc1cnc(C(=O)[C@@H]2CCc3cc(Oc4ccccc4)ccc3C2)o1,54
13,O=C(c1ncco1)[C@H]1CCc2cc(Oc3ccccc3)ccc2C1,2.2
14,O=C(c1ncco1)[C@@H]1CCc2ccccc2C1,12000
15,O=C(c1ncco1)[C@H]1CCc2cc(-c3ccccc3)ccc2C1,57
16,O=C(c1ncc(I)o1)[C@@H]1CCc2cc(OCc3ccccc3)ccc2C1,700
17,O=C(c1nnco1)[C@H]1CCc2cc(Oc3ccccc3)ccc2C1,0.5
18,O=C(c1ncco1)[C@H]1Cc2ccc(Oc3ccccc3)cc2C1,10
19,O=C(c1ncc(-c2ccccn2)o1)[C@H]1Cc2ccc(-c3ccccc3)cc2C1,1.9
20,COC(=O)c1cccc(-c2cnc(C(=O)[C@H]3CCc4cc(-c5ccccc5)ccc4C3)o2)n1,27
21,O=C(c1ncc(-c2ccccn2)o1)[C@@H]1Cc2ccc(Oc3ccccc3)cc2C1,42
22,O=C(O)c1cccc(-c2cnc(C(=O)[C@@H]3Cc4ccc(Oc5ccccc5)cc4C3)o2)n1,550
23,O=C(c1ncc(-c2ccccn2)o1)[C@H]1Cc2ccc(Oc3ccccc3)cc2C1,2.1

row,SMILES,Ki [nM]
1,COC(=O)c1cnc(C(=O)[C@H]2CCc3cc(Oc4ccccc4)ccc3C2)o1,5.4
2,O=C(O)c1cccc(-c2cnc(C(=O)C3Cc4ccc(-c5ccccc5)cc4C3)o2)n1 (racemic),57
3,O=C(c1ncc(I)o1)[C@H]1CCc2cc(OCc3ccccc3)ccc2C1,4.1
4,O=C(c1ncc(-c2ccccn2)o1)[C@@H]1CCc2cc(-c3ccccc3)ccc2C1,240
5,O=C(c1ncco1)[C@@H]1CCc2cc(Oc3ccccc3)ccc2C1,410
6,O=C(O)c1cccc(-c2cnc(C(=O)[C@H]3CCc4cc(OCc5ccccc5)ccc4C3)o2)n1,34
7,O=C(c1ncc(-c2ccccn2)o1)[C@H]1Cc2ccc(OCc3ccccc3)cc2C1,1.4
8,N#Cc1cnc(C(=O)[C@@H]2CCc3cc(-c4ccccc4)ccc3C2)o1,62
9,O=C(c1nnc(-c2ccccn2)o1)[C@@H]1CCc2cc(Oc3ccccc3)ccc2C1,6.3
10,COC(=O)c1cccc(-c2cnc(C(=O)C3Cc4ccc(-c5ccccc5)cc4C3)o2)n1 (racemic),6.2
11,O=C(c1ncc(-c2ccccn2)o1)[C@@H]1Cc2ccc(OCc3ccccc3)cc2C1,110
12,O=C(c1ncco1)[C@@H]1Cc2ccc(Oc3ccccc3)cc2C1,200
13,COC(=O)c1cccc(-c2cnc(C(=O)[C@@H]3CCc4cc(Oc5ccccc5)ccc4C3)o2)n1,870
14,N#Cc1cnc(C(=O)[C@H]2CCc3cc(OCc4ccccc4)ccc3C2)o1,3.2
15,O=C(O)c1cccc(-c2cnc(C(=O)[C@@H]3CCc4cc(OCc5ccccc5)ccc4C3)o2)n1,740
16,COC(=O)c1cccc(-c2cnc(C(=O)[C@H]3CCc4cc(Oc5ccccc5)ccc4C3)o2)n1,2.2
17,O=C(c1ncco1)[C@H]1CCc2cc(OCc3ccccc3)ccc2C1,6.1
18,O=C(c1ncco1)[C@@H]1Cc2ccc(-c3ccccc3)cc2C1,140
19,O=C(c1ncc(-c2ccccn2)o1)[C@H]1CCc2ccccc2C1,430
20,COC(=O)c1cccc(-c2cnc(C(=O)[C@@H]3CCc4cc(OCc5ccccc5)ccc4C3)o2)n1,4500
21,O=C(O)c1cccc(-c2cnc(C(=O)[C@@H]3CCc4cc(-c5ccccc5)ccc4C3)o2)n1,500

# Tested on: Mus musculus
# Experiment: Inhibition of FAAH in C57Bl/6J mouse brain assessed as increase of arachidonic acid level at 30 mg/kg, ip after 1 hr relative to control
# Assay type: functional
# Details: route intraperitoneal
# How it was run: as §1
row,SMILES,fold change (FC)
1,O=C(O)c1cccc(-c2cnc(C(=O)C3Cc4ccc(Oc5ccccc5)cc4C3)o2)n1 (stereo not given),0.8
2,O=C(c1ncc(-c2ccccn2)o1)C1Cc2ccc(Oc3ccccc3)cc2C1 (stereo not given),0.9
